Reference: ChEMBL document CHEMBL1143285, “Synthesis and biological evaluation of 2-phenylquinolones targeted at Tat/TAR recognition” (Bioorg Med Chem Lett, 2009)
Activity calls are given as the source filed them. The calls are words filed in the database; no cut-off is given here.

What was measured:
[1] = (§1) Inhibition of HIV Tat/TAR complex formation by fluorescence quenching assay; parameters: species or system Human immunodeficiency virus
[2] = Aqueous solubility in buffer; type: physicochemical
[3] = system: Jurkat; test: Cytotoxicity against human Jurkat cells at 100 uM after 72 hrs by MTT assay; type: cell-based
In short: (§2)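 MTT viability readout in CEM and Jurkat cells after 72 h incubation with compounds up to 100 µM; EC50 derived where applicable.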

[4] = system: Human immunodeficiency virus 1; test: Antiviral activity against HIV1 infected in human Jurkat cells assessed as compound uptake after 3 hrs by fluorescence assay; type: functional; parameters: concentration or dose not given beside the values
In short: (§3)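 Jurkat or CEM cells (2.5 × 10⁶/well) incubated in HBSS with compound at 100 µM, 3 h, 37 °C. Cells separated from medium by centrifugation through water-impermeable silicone-oil barrier, pellet lysed overnight in 0.1 M glycine–HCl pH 3.0, spun 5 min at 5600g. Compound in supernatant quantified by fluorescence at pH 3 against per-compound titration curve; reported as % uptake.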

[5] = system: CCRF-CEM; test: Cytotoxicity against human CEM cells at 100 uM after 72 hrs by MTT assay; type: cell-based; in short: as §2
[6] = system: Human immunodeficiency virus 1; test: Antiviral activity against HIV1 infected in human CEM cells assessed as compound uptake after 3 hrs by fluorescence assay; type: functional, CCRF-CEM; in short: as §3
[7] = system: Jurkat; test: Cytotoxicity against human Jurkat cells after 72 hrs by MTT assay; type: cell-based; in short: as §2
[8] = system: Human immunodeficiency virus; test: as §1
[9] = system: Human immunodeficiency virus 1; test: Antiviral activity against HIV1 infected in human Jurkat cells assessed as compound uptake after 3 hrs by fluorescence assay in presence of lipofectamine; type: functional

Row | Compound | Ki [1] [nM] | solubility [2] | Activity [8] | Activity [3] | Activity [4] [%] | Activity [5] | Activity [6] [%] | EC50 [7] [nM] | Activity [9]
1 | COc1cc(OC)c2c(=O)cc(-c3ccc(OCCCN)c(N)c3)n(C)c2c1 | 3850 | Soluble | – | Non-toxic | – | Non-toxic | – | – | –
2 | COc1cc(OC)c2c(=O)cc(-c3ccc(OCCCN)c(NC(=O)CCc4cccnc4)c3)n(C)c2c1 | – | Soluble | inactive | Non-toxic | – | Non-toxic | – | – | –
3 | COc1cc(OC)c2c(=O)cc(-c3ccc(OCCCN4CCN(C)CC4)c(NC(=O)CCCN(C)C)c3)n(C)c2c1 | – | Soluble | inactive | Non-toxic | – | Non-toxic | – | – | –
4 | COc1cc(OC)c2c(=O)cc(-c3ccc(OCCCN)c(NC(=O)CCCN(C)C)c3)n(C)c2c1 | 3030 | Soluble | – | Non-toxic | 0.67 | Non-toxic | 1.2 | – | –
5 | Cn1cc(C(=O)O)c(=O)c2cc(N)c(N3CCN(c4ccccn4)CC3)cc21 | 2180 | Soluble | – | Non-toxic | 23.2 | Non-toxic | 7.5 | – | <=40%
6 | COc1cc(OC)c2c(=O)cc(-c3ccc(O)c(N)c3)n(C)c2c1 | – | Soluble | inactive | Non-toxic | 25 | Non-toxic | – | – | –

Continued, in another order:

Row | Ki [1] [nM] | solubility [2] | Activity [8] | Compound | Activity [3] | Activity [4] [%] | Activity [5] | Activity [6] [%] | EC50 [7] [nM] | Activity [9]
7 | 1950 | Soluble | – | COc1cc(OC)c2c(=O)cc(-c3ccc(OCCCN4CCCCC4)c(N)c3)n(C)c2c1 | Non-toxic | 0.94 | Non-toxic | 1.8 | – | –
8 | 1020 | Soluble | – | COc1cc(OC)c2c(=O)cc(-c3ccc(OCCCN4CCCCC4)cc3)n(C)c2c1 | – | 3.27 | – | – | 94700 | –
9 | 1580 | Soluble | – | COc1cc(OC)c2c(=O)cc(-c3ccc(OCCCN4CCN(C)CC4)c(N)c3)n(C)c2c1 | Non-toxic | 0.82 | Non-toxic | 1.1 | – | –
10 | 2600 | Soluble | – | COc1cc(OC)c2c(=O)cc(-c3ccc(OCCCN4CCCCC4)c(NC(=O)CCCN(C)C)c3)n(C)c2c1 | Non-toxic | – | Non-toxic | – | – | –
